Calls of active or inactive are those of the source. The rule behind the calls is not given here.

Assay [1] has as its target T1, Neuropeptide Y receptor type 5 (Homo sapiens) (UniProt Q15761).
T1 sequence (whole entry): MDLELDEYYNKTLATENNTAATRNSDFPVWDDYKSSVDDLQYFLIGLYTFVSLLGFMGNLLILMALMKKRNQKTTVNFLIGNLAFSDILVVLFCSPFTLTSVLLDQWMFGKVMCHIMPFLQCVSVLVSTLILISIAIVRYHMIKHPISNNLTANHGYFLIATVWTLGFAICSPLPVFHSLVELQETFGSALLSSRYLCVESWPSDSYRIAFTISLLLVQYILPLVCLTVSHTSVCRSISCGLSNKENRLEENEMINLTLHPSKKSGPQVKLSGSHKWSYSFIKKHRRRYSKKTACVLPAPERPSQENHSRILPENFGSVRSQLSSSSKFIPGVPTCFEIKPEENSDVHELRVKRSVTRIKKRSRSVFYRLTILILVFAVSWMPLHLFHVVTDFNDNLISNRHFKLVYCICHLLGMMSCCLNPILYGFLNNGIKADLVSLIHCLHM
Description: Allosteric antagonist activity at […]-tagged human NPY5R expressed in COS7 cells co-expressing Gqi5-alpha assessed as inhibition of NPY-induced Ca2+ flux at 30 uM by Fluo-2 AM dye based fluorescent assay. In kind it is functional, cell-based. The gist of the method: (§1)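 Stable COS7 lines expressing Y1R-, Y2R- or Y5R-eYFP plus chimeric Δ6Gαqi4myr, loaded with 2.4 μM Fluo2-AM in HBSS/20 mM HEPES/2.5 mM probenecid pH 7.4. After 20 s baseline, DMSO or 30 μM compound added, NPY added 110 s later, 140 s run. Read at ex 485/em 525 nm. Signal taken as x-fold over basal, normalized to 1 μM NPY maximum. N ≥ 3.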

Assay [2] addresses T2, Neuropeptide Y receptor type 4 (Homo sapiens, UniProt P50391). Description: Allosteric antagonist activity at human NPY4R expressed in HEK293 cells assessed as reduction in PP-induced arrestin-3 recruitment at 30 uM measured after 30 mins by BRET assay. In kind it is cell-based. The note with it: filed as allosteric antagonist. The gist of the method:
(§2)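 BRET in HEK293 cells transiently expressing Y4R-Rluc8 and venus-arr3. Pretreated with 30 μM compound or DMSO, then read continuously for 30 min after 100 nM PP. Fluorescence/luminescence ratio, unstimulated control subtracted to give netBRET. Rate constant k from a one-phase association fit. N ≥ 4, unpaired t-test.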

In assay [3] the target is T3, Neuropeptide Y receptor type 2 (Homo sapiens) (UniProt P49146).
T3 sequence (whole entry): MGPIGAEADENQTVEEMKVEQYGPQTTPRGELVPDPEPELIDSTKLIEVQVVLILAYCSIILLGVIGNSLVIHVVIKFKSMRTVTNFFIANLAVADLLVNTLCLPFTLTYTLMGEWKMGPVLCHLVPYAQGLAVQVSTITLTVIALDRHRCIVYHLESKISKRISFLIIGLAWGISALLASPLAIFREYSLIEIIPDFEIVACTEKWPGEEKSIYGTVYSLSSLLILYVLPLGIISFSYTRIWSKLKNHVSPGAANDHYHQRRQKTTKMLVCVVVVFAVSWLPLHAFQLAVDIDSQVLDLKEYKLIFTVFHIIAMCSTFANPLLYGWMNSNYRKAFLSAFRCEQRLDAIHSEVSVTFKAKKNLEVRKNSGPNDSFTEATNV
Nature of the assay: Allosteric antagonist activity at […]-tagged human NPY2R expressed in COS7 cells co-expressing Gqi5-alpha assessed as inhibition of NPY-induced Ca2+ flux at 30 uM by Fluo-2 AM dye based fluorescent assay. In kind it is functional, cell-based. In outline: as §1

Assay [4] addresses T2, Neuropeptide Y receptor type 4. Nature of the assay: Allosteric antagonist activity at […]-tagged human NPY4R expressed in COS7 cells co-expressing Gqi5-alpha assessed as inhibition of PP-induced Ca2+ flux by Fluo-2 AM dye based fluorescent assay relative to control. Format: functional, cell-based.
In assay [5] the target is T4, Neuropeptide Y receptor type 1 (Homo sapiens) (UniProt P25929).
T4 sequence (whole entry): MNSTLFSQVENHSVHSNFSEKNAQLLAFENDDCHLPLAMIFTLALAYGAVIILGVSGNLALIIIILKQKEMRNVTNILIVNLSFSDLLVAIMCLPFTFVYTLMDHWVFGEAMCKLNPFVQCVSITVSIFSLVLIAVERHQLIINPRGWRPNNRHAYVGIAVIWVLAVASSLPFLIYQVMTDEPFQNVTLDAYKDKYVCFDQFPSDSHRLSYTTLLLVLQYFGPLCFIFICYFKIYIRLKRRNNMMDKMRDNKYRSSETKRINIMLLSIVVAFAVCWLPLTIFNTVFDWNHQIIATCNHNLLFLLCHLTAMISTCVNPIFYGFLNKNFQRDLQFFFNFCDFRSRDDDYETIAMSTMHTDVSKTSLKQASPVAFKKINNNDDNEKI
Description: Allosteric antagonist activity at […]-tagged human NPY1R expressed in COS7 cells co-expressing Gqi5-alpha assessed as inhibition of NPY-induced Ca2+ flux at 30 uM by Fluo-2 AM dye based fluorescent assay. Format: functional, cell-based. In outline:
as §1

The target of assay [6] is T2, Neuropeptide Y receptor type 4. Nature of the assay: Allosteric antagonist activity at human NPY4R expressed in HEK293 cells assessed as reduction in rate of PP-induced arrestin-3 recruitment at 30 uM measured after 30 mins by BRET assay. In kind it is cell-based. The conditions noted are these: filed as allosteric antagonist. The gist of the method:
as §2

Assay [7] shares this target. Description: Inhibition of 10 nM PP-induced receptor internalization of eYFP-tagged human NPY4R expressed in HEK293 cells at 30 uM after 30 mins by fluorescence microscopy. Format: cell-based. The conditions noted are these: filed as allosteric antagonist. In outline: (§3)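 HEK293 cells stably expressing Y4R-eYFP, nuclei stained with Hoechst. Cells given 30 μM compound or DMSO in OptiMEM, then 10 or 100 nM PP (or medium) for 30 min at 37 °C. eYFP imaged at a fixed 400 ms exposure. Cell-surface fluorescence quantified as pixel intensity, normalized to unstimulated DMSO control.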

For assay [8] the target is unchanged. Description: Displacement of [125I]-PP from human NPY4R expressed in HEK293 cell membranes assessed as remaining radioligand binding incubated for 5 hrs using 60 pM [125I]-PP by microBeta scintillation counting assay. The conditions noted are these: Cell membrane, filed as allosteric antagonist. The gist of the method: (§4)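 Membranes from stable HEK293 Y4R-eYFP cells, 0.3 μg in HEPES buffer (25 mM HEPES, […], 1 mM MgCl2, Pefabloc, pH 7.4) with DMSO or compound. Incubated with 60 or 180 pM human ¹²⁵I-PP for 5 h at room temperature. Nonspecific binding set with 1 μM PP. Bound ligand collected on PEI-soaked GF/C filters and counted by scintillation.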

Assay [9] deals with COS7. Description: Allosteric antagonist activity at human NPY4R chimera containing NPY1R transmembrane helix 2 expressed in COS7 cells co-expressing Gqi5-alpha assessed as inhibition of PP-induced Ca2+ flux at 15 uM by Fluo-2 AM dye based fluorescent assay. Format: cell-based. In outline:
(§5)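 Y4R/Y1R chimeras carrying Y1R TM1, TM2 or ECL2 segments, C-terminal eYFP, transiently cotransfected with Δ6Gαqi4myr in COS7 cells. Fluo2-AM Ca²⁺ flux. 15 μM antagonist or DMSO added, followed by PP. Reduction in PP response given relative to DMSO control, normalized to 1 μM PP.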

Assay [10] has as its target T2, Neuropeptide Y receptor type 4. Nature of the assay: Inhibition of 100 nM PP-induced receptor internalization of eYFP-tagged human NPY4R expressed in HEK293 cells at 30 uM after 30 mins by fluorescence microscopy. Format: cell-based. The note with it: filed as allosteric antagonist. In outline: as §3
The target is the same in assay [11]. Description: Displacement of [125I]-PP from human NPY4R expressed in HEK293 cell membranes assessed as remaining radioligand binding incubated for 5 hrs using 180 pM [125I]-PP by microBeta scintillation counting assay. The conditions noted are these: Cell membrane. The gist of the method: as §4
Assay [12] deals with COS7. Description: Allosteric antagonist activity at human NPY4R chimera containing NPY1R extracellular loop 2 expressed in COS7 cells co-expressing Gqi5-alpha assessed as inhibition of PP-induced Ca2+ flux at 15 uM by Fluo-2 AM dye based fluorescent assay. In kind it is cell-based. In outline:
as §5

The test system of assay [13] is COS7. Nature of the assay: Allosteric antagonist activity at human NPY4R chimera containing NPY1R transmembrane helix 1 expressed in COS7 cells co-expressing Gqi5-alpha assessed as inhibition of PP-induced Ca2+ flux at 15 uM by Fluo-2 AM dye based fluorescent assay. Format: cell-based. In outline: as §5
Assay [14] concerns the target T2, Neuropeptide Y receptor type 4. Nature of the assay: Displacement of [125I]-PP from human NPY4R expressed in HEK293 cell membranes incubated for 5 hrs by microBeta scintillation counting assay. The note with it: Cell membrane, filed as allosteric antagonist. The gist of the method:
as §4

Assay [15] has the same target. Nature of the assay: Inhibition of receptor internalization of eYFP-tagged human NPY4R expressed in HEK293 cells at 30 uM after 30 mins by fluorescence microscopy. In kind it is cell-based. The gist of the method:
as §3

Assay [16] addresses T5, Neuropeptide Y receptor type 2 (Mus musculus) (UniProt P97295).
T5 sequence (whole entry): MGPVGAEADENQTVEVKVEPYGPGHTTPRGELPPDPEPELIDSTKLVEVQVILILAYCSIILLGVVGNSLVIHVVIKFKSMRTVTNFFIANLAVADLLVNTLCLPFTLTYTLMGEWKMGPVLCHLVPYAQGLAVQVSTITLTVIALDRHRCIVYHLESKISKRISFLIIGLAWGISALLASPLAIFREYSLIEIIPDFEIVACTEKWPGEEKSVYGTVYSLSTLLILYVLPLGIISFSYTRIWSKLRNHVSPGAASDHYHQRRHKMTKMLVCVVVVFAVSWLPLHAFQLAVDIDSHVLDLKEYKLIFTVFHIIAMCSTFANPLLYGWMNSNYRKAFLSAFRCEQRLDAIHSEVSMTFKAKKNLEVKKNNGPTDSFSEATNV
Nature of the assay: Allosteric antagonist activity at NPY2R in mouse descending colon mucosa assessed as reduction in PYY-induced ion transport at 0.3 to 30 uM by electrophysiology. The conditions noted are these: dose 0.3-30 µM.

Assay [17] has as its target T6, Neuropeptide Y receptor type 1 (Mus musculus) (UniProt Q04573).
T6 sequence (whole entry): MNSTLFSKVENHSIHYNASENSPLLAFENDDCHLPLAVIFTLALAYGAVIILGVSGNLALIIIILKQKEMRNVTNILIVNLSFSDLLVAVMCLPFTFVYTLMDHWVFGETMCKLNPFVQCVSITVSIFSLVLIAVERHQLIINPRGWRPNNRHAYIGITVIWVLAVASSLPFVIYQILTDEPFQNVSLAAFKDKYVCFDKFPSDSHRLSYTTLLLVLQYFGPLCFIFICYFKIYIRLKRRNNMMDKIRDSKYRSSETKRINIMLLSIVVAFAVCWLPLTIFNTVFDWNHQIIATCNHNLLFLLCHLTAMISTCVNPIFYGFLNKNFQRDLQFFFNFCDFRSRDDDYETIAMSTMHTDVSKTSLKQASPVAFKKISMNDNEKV
Description: Allosteric antagonist activity at NPY1R in mouse descending colon mucosa assessed as reduction in PYY-induced ion transport at 0.3 to 30 uM by electrophysiology. The note with it: dose 0.3-30 µM.

Assay [18] addresses T6, Neuropeptide Y receptor type 1 (Mus musculus). Nature of the assay: Allosteric antagonist activity at NPY1R in mouse descending colon mucosa assessed as reduction in PYY-induced ion transport at 30 uM by electrophysiology.
The target in assay [19] is T5, Neuropeptide Y receptor type 2 (Mus musculus). Description: Allosteric antagonist activity at NPY2R in mouse descending colon mucosa assessed as reduction in PYY-induced ion transport at 30 uM by electrophysiology.

T2 sequence (P50391 whole entry): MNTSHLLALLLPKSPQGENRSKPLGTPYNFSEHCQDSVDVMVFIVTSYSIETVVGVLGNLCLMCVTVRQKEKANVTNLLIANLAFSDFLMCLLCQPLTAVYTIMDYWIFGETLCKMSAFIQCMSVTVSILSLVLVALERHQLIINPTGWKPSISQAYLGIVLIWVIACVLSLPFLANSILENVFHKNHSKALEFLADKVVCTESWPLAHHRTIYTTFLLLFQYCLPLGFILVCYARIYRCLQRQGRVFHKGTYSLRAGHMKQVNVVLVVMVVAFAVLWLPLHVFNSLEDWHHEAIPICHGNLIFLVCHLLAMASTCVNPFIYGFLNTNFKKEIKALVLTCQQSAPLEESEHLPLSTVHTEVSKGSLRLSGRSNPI

As to `CS(=O)(=O)N1CCCCC1C(=O)Nc1nc2cc3c(cc2s1)OCCO3` (racemic), the inhibition entry (in assay [1]; in [3]; in assay [5]; in the assay on COS7 [9]; in assay [11]; in the assay with COS7 [12]) was “inactive” throughout. The inhibition entry (in the assay with COS7 [13]; in [15]) was “inactive” each time. For the same compound, the inhibition entry in assay [2], in assay [6], in assay [7] and in assay [10] was “Active” each time. Besides, the 50% inhibitory concentration (IC50) in [4] (read-out: IC50) came out at 4 µM. Moreover, the Activity in assay [8] amounted to 15%. Further, the inhibition result in [14] is “Dose-dependent effect”.

As for `CS(=O)(=O)N1CCCC[C@@H]1C(=O)Nc1nc2cc3c(cc2s1)OCCO3`, the inhibition entry in [16], in assay [17], in assay [18] and in assay [19] was “inactive” in each case. Besides, the pIC50 result in assay [4] is “inactive”. In [4] (cos7), the IC50 entry is listed as “Not Active”.
